According to ChEMBL document CHEMBL4689842, “EUbOPEN Chemogenomics Library wave 1” (2021):

System: HEK-293T
Experiment: Multiplex assay against HEK293T;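 as to Population Tubulin-Different-Phenotype (%): share of the cells with healthy nuclei that show this phenotype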
Format: toxicity, cell-based
Conditions: human
Procedure, shortened: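 Tubulin, mitochondrial-mass and membrane-permeability phenotypes are per cents of healthy-nucleus cells. Cells were gated by CellPathfinder machine learning into Hoechst high-intensity objects or normal cells, normal cells into healthy, pyknosed or fragmented nuclei, and pyknosed cells into mitotic or apoptotic. Before that, live cells stained at seeding with Hoechst33342, BioTracker Green Microtubule Cytoskeleton Dye, MitoTracker Red and Annexin V Alexa Fluor 680 were imaged on a CQ1 microscope at 37°C and 5% CO2 after compound addition.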

[1] = 12 h, 1 µM, compound concentration 1 uM, replicate 1
[2] = 12 h, 1 µM, compound concentration 1 uM, replicate 2
[3] = 12 h, 10 µM, compound concentration 10 uM, replicate 1
[4] = 12 h, 10 µM, compound concentration 10 uM, replicate 2
[5] = 24 h, 1 µM, compound concentration 1 uM, replicate 1
[6] = 24 h, 1 µM, compound concentration 1 uM, replicate 2
[7] = 24 h, 10 µM, compound concentration 10 uM, replicate 1
[8] = 24 h, 10 µM, compound concentration 10 uM, replicate 2
[9] = 48 h, 1 µM, compound concentration 1 uM, replicate 1
[10] = 48 h, 1 µM, compound concentration 1 uM, replicate 2
[11] = 48 h, 10 µM, compound concentration 10 uM, replicate 1
[12] = 48 h, 10 µM, compound concentration 10 uM, replicate 2

CNC(=O)Nc1ccc(-c2nc(N3CC4CCC(C3)O4)c3cnn(C4CCC5(CC4)OCCO5)c3n2)cc1
Population Apoptotic (%) [1]: 55% | Population Fragmented Nuclei (%) [1]: 24% | Population Healthy Nuclei (%) [1]: 6% | Population Hoechst High Intensity Objects (%) [1]: 20% | Population Membrane Permeable-Phenotype (%) [1]: 0% | Population Mitochondria Different-Phenotype (%) [1]: 75% | Population Mitotic Cells (%) [1]: 44% | Population Normal (%) [1]: 79% | Population Pyknosed Nuclei (%) [1]: 68% | Population Tubulin-Different-Phenotype (%) [1]: 50% | Total Cell Count [1]: 149 | Population Apoptotic (%) [2]: 23% | Population Fragmented Nuclei (%) [2]: 9% | Population Healthy Nuclei (%) [2]: 26% | Population Hoechst High Intensity Objects (%) [2]: 10% | Population Membrane Permeable-Phenotype (%) [2]: 8% | Population Mitochondria Different-Phenotype (%) [2]: 32% | Population Mitotic Cells (%) [2]: 76% | Population Normal (%) [2]: 89% | Population Pyknosed Nuclei (%) [2]: 64% | Population Tubulin-Different-Phenotype (%) [2]: 24% | Total Cell Count [2]: 155 | Population Apoptotic (%) [3]: 76% | Population Fragmented Nuclei (%) [3]: 18% | Population Healthy Nuclei (%) [3]: 7% | Population Hoechst High Intensity Objects (%) [3]: 26% | Population Membrane Permeable-Phenotype (%) [3]: 11% | Population Mitochondria Different-Phenotype (%) [3]: 88% | Population Mitotic Cells (%) [3]: 23% | Population Normal (%) [3]: 73% | Population Pyknosed Nuclei (%) [3]: 73% | Population Tubulin-Different-Phenotype (%) [3]: 88% | Total Cell Count [3]: 167 | Population Apoptotic (%) [4]: 56% | Population Fragmented Nuclei (%) [4]: 8% | Population Healthy Nuclei (%) [4]: 8% | Population Hoechst High Intensity Objects (%) [4]: 7% | Population Membrane Permeable-Phenotype (%) [4]: 6% | Population Mitochondria Different-Phenotype (%) [4]: 100% | Population Mitotic Cells (%) [4]: 43% | Population Normal (%) [4]: 92% | Population Pyknosed Nuclei (%) [4]: 82% | Population Tubulin-Different-Phenotype (%) [4]: 100% | Total Cell Count [4]: 182 | Population Apoptotic (%) [5]: 68% | Population Fragmented Nuclei (%) [5]: 32% | Population Healthy Nuclei (%) [5]: 5% | Population Hoechst High Intensity Objects (%) [5]: 29% | Population Membrane Permeable-Phenotype (%) [5]: 16% | Population Mitochondria Different-Phenotype (%) [5]: 66% | Population Mitotic Cells (%) [5]: 31% | Population Normal (%) [5]: 70% | Population Pyknosed Nuclei (%) [5]: 61% | Population Tubulin-Different-Phenotype (%) [5]: 16% | Total Cell Count [5]: 151 | Population Apoptotic (%) [6]: 21% | Population Fragmented Nuclei (%) [6]: 12% | Population Healthy Nuclei (%) [6]: 34% | Population Hoechst High Intensity Objects (%) [6]: 10% | Population Membrane Permeable-Phenotype (%) [6]: 8% | Population Mitochondria Different-Phenotype (%) [6]: 35% | Population Mitotic Cells (%) [6]: 78% | Population Normal (%) [6]: 89% | Population Pyknosed Nuclei (%) [6]: 53% | Population Tubulin-Different-Phenotype (%) [6]: 20% | Total Cell Count [6]: 158 | Population Apoptotic (%) [7]: 81% | Population Fragmented Nuclei (%) [7]: 23% | Population Healthy Nuclei (%) [7]: 3% | Population Hoechst High Intensity Objects (%) [7]: 27% | Population Membrane Permeable-Phenotype (%) [7]: 25% | Population Mitochondria Different-Phenotype (%) [7]: 75% | Population Mitotic Cells (%) [7]: 18% | Population Normal (%) [7]: 72% | Population Pyknosed Nuclei (%) [7]: 73% | Population Tubulin-Different-Phenotype (%) [7]: 75% | Total Cell Count [7]: 165 | Population Apoptotic (%) [8]: 68% | Population Fragmented Nuclei (%) [8]: 10% | Population Healthy Nuclei (%) [8]: 17% | Population Hoechst High Intensity Objects (%) [8]: 11% | Population Membrane Permeable-Phenotype (%) [8]: 17% | Population Mitochondria Different-Phenotype (%) [8]: 85% | Population Mitotic Cells (%) [8]: 31% | Population Normal (%) [8]: 88% | Population Pyknosed Nuclei (%) [8]: 72% | Population Tubulin-Different-Phenotype (%) [8]: 96% | Total Cell Count [8]: 182 | Population Apoptotic (%) [9]: 62% | Population Fragmented Nuclei (%) [9]: 46% | Population Healthy Nuclei (%) [9]: 3% | Population Hoechst High Intensity Objects (%) [9]: 33% | Population Membrane Permeable-Phenotype (%) [9]: 0% | Population Mitochondria Different-Phenotype (%) [9]: 66% | Population Mitotic Cells (%) [9]: 37% | Population Normal (%) [9]: 66% | Population Pyknosed Nuclei (%) [9]: 50% | Population Tubulin-Different-Phenotype (%) [9]: 33% | Total Cell Count [9]: 144 | Population Apoptotic (%) [10]: 34% | Population Fragmented Nuclei (%) [10]: 13% | Population Healthy Nuclei (%) [10]: 46% | Population Hoechst High Intensity Objects (%) [10]: 11% | Population Membrane Permeable-Phenotype (%) [10]: 1% | Population Mitochondria Different-Phenotype (%) [10]: 50% | Population Mitotic Cells (%) [10]: 65% | Population Normal (%) [10]: 88% | Population Pyknosed Nuclei (%) [10]: 40% | Population Tubulin-Different-Phenotype (%) [10]: 61% | Total Cell Count [10]: 138 | Population Apoptotic (%) [11]: 84% | Population Fragmented Nuclei (%) [11]: 35% | Population Healthy Nuclei (%) [11]: 8% | Population Hoechst High Intensity Objects (%) [11]: 23% | Population Membrane Permeable-Phenotype (%) [11]: 11% | Population Mitochondria Different-Phenotype (%) [11]: 100% | Population Mitotic Cells (%) [11]: 15% | Population Normal (%) [11]: 76% | Population Pyknosed Nuclei (%) [11]: 56% | Population Tubulin-Different-Phenotype (%) [11]: 100% | Total Cell Count [11]: 146 | Population Apoptotic (%) [12]: 65% | Population Fragmented Nuclei (%) [12]: 8% | Population Healthy Nuclei (%) [12]: 40% | Population Hoechst High Intensity Objects (%) [12]: 8% | Population Membrane Permeable-Phenotype (%) [12]: 1% | Population Mitochondria Different-Phenotype (%) [12]: 83% | Population Mitotic Cells (%) [12]: 34% | Population Normal (%) [12]: 91% | Population Pyknosed Nuclei (%) [12]: 51% | Population Tubulin-Different-Phenotype (%) [12]: 90% | Total Cell Count [12]: 181
